In brackets after ≈: the same amount, converted by molar mass.
Experiments:
Format in all cases: functional
Streptococcus pneumoniae [1] = experiment: Antibacterial activity against erythromycin-resistant Streptococcus pneumoniae B1 expressing ermB gene by broth microdilution method
Procedure, shortened: (§1)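 MICs measured in vitro by broth microdilution following NCCL recommendations, against a Gram-positive panel of sensitive and resistant strains. Azithromycin and clarithromycin were tested alongside as references.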

Staphylococcus aureus [2] = experiment: Antibacterial activity against clinically isolated penicillin-resistant Staphylococcus aureus by broth microdilution method
Procedure, shortened: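 Clinical penicillin-resistant S. aureus isolate, not further characterized, tested in a Gram-positive panel. MIC was measured by broth microdilution following NCCL recommendations, with azithromycin and clarithromycin as references.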

Staphylococcus aureus [3] = experiment: Antibacterial activity against erythromycin-susceptible Staphylococcus aureus ATCC 25923 by broth microdilution method
Procedure, shortened: (§2)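 Broth microdilution MIC following the NCCL-recommended method. Panel of sensitive and resistant Gram-positive strains: S. pyogenes S2 (erythromycin-susceptible clinical isolate), S. aureus ATCC25923 and S. pneumoniae ATCC49619 (erythromycin-susceptible). Azithromycin and clarithromycin were run alongside as references.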

Staphylococcus aureus [4] = experiment: Antibacterial activity against methicillin-susceptible Staphylococcus aureus ATCC 29213 by broth microdilution method; procedure, shortened: as §1
Streptococcus pyogenes [5] = experiment: Antibacterial activity against clinically isolated erythromycin-resistant Streptococcus pyogenes R2 by broth microdilution method; procedure, shortened: as §1
Streptococcus pneumoniae [6] = experiment: Antibacterial activity against erythromycin-resistant Streptococcus pneumoniae AB11 expressing ermB and mefA genes by broth microdilution method; procedure, shortened: as §1
Streptococcus pyogenes [7] = experiment: Antibacterial activity against clinically isolated erythromycin-susceptible Streptococcus pyogenes S2 by broth microdilution method; procedure, shortened: as §2
Streptococcus pneumoniae [8] = experiment: Antibacterial activity against erythromycin-resistant Streptococcus pneumoniae A22072 expressing mefA gene by broth microdilution method; procedure, shortened: as §1
Streptococcus pneumoniae [9] = experiment: Antibacterial activity against erythromycin-susceptible Streptococcus pneumoniae ATCC 49619 by broth microdilution method; procedure, shortened: as §2

| SMILES | MIC (Streptococcus pneumoniae [1]) | MIC (Staphylococcus aureus [2]) | MIC (Staphylococcus aureus [3]) | MIC (Staphylococcus aureus [4]) | MIC (Streptococcus pyogenes [5]) | MIC (Streptococcus pneumoniae [6]) | MIC (Streptococcus pyogenes [7]) | MIC (Streptococcus pneumoniae [8]) | MIC (Streptococcus pneumoniae [9]) |
| --- | --- | --- | --- | --- | --- | --- | --- | --- | --- |
| CC[C@H]1OC(=O)[C@@H](C)[C@H](O[C@H]2C[C@@](C)(OC)[C@@H](OC(=O)NNC(=O)/C=C/c3ccccc3F)[C@H](C)O2)[C@@H](C)[C@H](O[C@H]2O[C@@H](C)C[C@@H](N(C)C)[C@@H]2O)[C@@](C)(O)C[C@H](C)CN(C)[C@@H](C)[C@@H]2OC(=O)O[C@@]12C | 16 µg/mL (≈ 16.3 µM) | 16 µg/mL (≈ 16.3 µM) | 4 µg/mL (≈ 4.08 µM) | 8 µg/mL (≈ 8.15 µM) | 64 µg/mL (≈ 65.2 µM) | 32 µg/mL (≈ 32.6 µM) | 0.25 µg/mL (≈ 0.255 µM) | 2 µg/mL (≈ 2.04 µM) | 8 µg/mL (≈ 8.15 µM) |
| CC[C@H]1OC(=O)[C@@H](C)[C@H](O[C@@H]2C[C@](C)(OC)[C@H](OC(=O)NNC(=O)/C=C/c3ccc(Cl)cc3)[C@@H](C)O2)[C@H](C)[C@H](O[C@H]2O[C@@H](C)C[C@@H](N(C)C)[C@@H]2O)[C@@](C)(O)C[C@H](C)CN(C)[C@@H](C)[C@H](OC(=O)NCc2ccccc2)[C@@]1(C)O | 4 µg/mL (≈ 3.62 µM) | 2 µg/mL (≈ 1.81 µM) | 1 µg/mL (≈ 0.905 µM) | 4 µg/mL (≈ 3.62 µM) | 16 µg/mL (≈ 14.5 µM) | 2 µg/mL (≈ 1.81 µM) | 0.5 µg/mL (≈ 0.453 µM) | 0.25 µg/mL (≈ 0.226 µM) | 0.5 µg/mL (≈ 0.453 µM) |
| CC[C@H]1OC(=O)[C@@H](C)[C@H](O[C@H]2C[C@@](C)(OC)[C@@H](OC(=O)NNC(=O)/C=C/c3ccc(Cl)cc3)[C@H](C)O2)[C@@H](C)[C@H](O[C@H]2O[C@@H](C)C[C@@H](N(C)C)[C@@H]2O)[C@@](C)(O)C[C@H](C)CN(C)[C@@H](C)[C@@H]2OC(=O)O[C@@]12C | 8 µg/mL (≈ 8.02 µM) | 8 µg/mL (≈ 8.02 µM) | 8 µg/mL (≈ 8.02 µM) | 8 µg/mL (≈ 8.02 µM) | 32 µg/mL (≈ 32.1 µM) | 8 µg/mL (≈ 8.02 µM) | 1 µg/mL (≈ 1 µM) | 0.5 µg/mL (≈ 0.501 µM) | 4 µg/mL (≈ 4.01 µM) |
| CC[C@@H]1OC(=O)[C@H](C)[C@@H](O[C@H]2C[C@@](C)(OC)[C@@H](OC(=O)NNC(=O)/C=C/c3ccccc3OC)[C@H](C)O2)[C@@H](C)[C@@H](O[C@@H]2O[C@H](C)C[C@H](N(C)C)[C@H]2O)[C@](C)(O)C[C@@H](C)CN(C)[C@H](C)[C@@H](OC(=O)NCc2ccccc2)[C@]1(C)O | 16 µg/mL (≈ 14.5 µM) | 2 µg/mL (≈ 1.82 µM) | 0.5 µg/mL (≈ 0.454 µM) | 2 µg/mL (≈ 1.82 µM) | 32 µg/mL (≈ 29.1 µM) | 8 µg/mL (≈ 7.27 µM) | 0.25 µg/mL (≈ 0.227 µM) | 0.5 µg/mL (≈ 0.454 µM) | 0.5 µg/mL (≈ 0.454 µM) |
| CC[C@H]1OC(=O)[C@@H](C)[C@H](O[C@H]2C[C@@](C)(OC)[C@@H](OC(=O)NNC(=O)/C=C/c3cc(OC)c(OC)c(OC)c3)[C@H](C)O2)[C@@H](C)[C@H](O[C@H]2O[C@@H](C)C[C@@H](N(C)C)[C@@H]2O)[C@@](C)(O)C[C@H](C)CN(C)[C@@H](C)[C@@H]2OC(=O)O[C@@]12C | 32 µg/mL (≈ 30.4 µM) | 16 µg/mL (≈ 15.2 µM) | 8 µg/mL (≈ 7.6 µM) | 16 µg/mL (≈ 15.2 µM) | 64 µg/mL (≈ 60.8 µM) | 16 µg/mL (≈ 15.2 µM) | 0.5 µg/mL (≈ 0.475 µM) | 0.5 µg/mL (≈ 0.475 µM) | 4 µg/mL (≈ 3.8 µM) |
| CC[C@@H]1OC(=O)[C@H](C)[C@@H](O[C@H]2C[C@@](C)(OC)[C@@H](OC(=O)NNC(=O)/C=C/c3ccccc3OC)[C@H](C)O2)[C@@H](C)[C@@H](O[C@@H]2O[C@H](C)C[C@H](N(C)C)[C@H]2O)[C@](C)(O)C[C@@H](C)CN(C)[C@H](C)[C@@H](OC(=O)NCc2ccc(OC)cc2)[C@]1(C)O | 4 µg/mL (≈ 3.54 µM) | 4 µg/mL (≈ 3.54 µM) | 1 µg/mL (≈ 0.885 µM) | 4 µg/mL (≈ 3.54 µM) | 64 µg/mL (≈ 56.6 µM) | 8 µg/mL (≈ 7.08 µM) | 0.25 µg/mL (≈ 0.221 µM) | 0.25 µg/mL (≈ 0.221 µM) | 0.25 µg/mL (≈ 0.221 µM) |
| CC[C@H]1OC(=O)[C@@H](C)[C@H](O[C@H]2C[C@@](C)(OC)[C@@H](OC(=O)NNC(=O)/C=C/c3ccc([N+](=O)[O-])cc3)[C@H](C)O2)[C@@H](C)[C@H](O[C@H]2O[C@@H](C)C[C@@H](N(C)C)[C@@H]2O)[C@@](C)(O)C[C@H](C)CN(C)[C@@H](C)[C@@H]2OC(=O)O[C@@]12C | 16 µg/mL (≈ 15.9 µM) | 16 µg/mL (≈ 15.9 µM) | 2 µg/mL (≈ 1.98 µM) | 8 µg/mL (≈ 7.94 µM) | ≥ 128 µg/mL | 8 µg/mL (≈ 7.94 µM) | 0.25 µg/mL (≈ 0.248 µM) | 0.5 µg/mL (≈ 0.496 µM) | 2 µg/mL (≈ 1.98 µM) |
